Measured values taken from article PMC11375723 (ACS Omega, 2024).

Experiments:
Assay type in all cases: cell-based, human
[1] = system: HT-1080 fibrosarcoma cells; experiment: Resazurin antiproliferative microtiter assay, HT-1080; conditions: read-out: IC50, μM (± SEM), HT-1080, 48 h drug exposure
Procedure, shortened: (§1)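 Human cells at 37 °C, 5% CO2, with 10% cosmic calf serum in DMEM/F12 (A549), DMEM (MDA-MB-231, HFF) or EMEM (HT-1080, MRC-5). Plated 5,000 cells/180 µL and left 24 h to adhere. Test compound 0.1–100 µM, quadruplicate, 2–3 repeats, 48 h. Then 0.1% resazurin; fluorescence ex 530/em 590 after 24–48 h.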

[2] = system: A549 lung carcinoma cells; experiment: Resazurin antiproliferative microtiter assay, A549; conditions: read-out: IC50, μM (± SEM), A549, 48 h drug exposure
Procedure, shortened: as §1

[3] = system: MDA-MB-231 breast carcinoma cells; experiment: Resazurin antiproliferative microtiter assay, MDA-MB-231; conditions: read-out: IC50, μM (± SEM), MDA-MB-231, 48 h drug exposure
Procedure, shortened: as §1

Compound	IC50 [1]	IC50 [2]	IC50 [3]
Piperidine-2-(4-methoxyphenyl)diazothioformamide – Cu(l)Br [Compound 5c]	< 1 µM		
Pyrrolidine-2-(4-methoxyphenyl)diazothioformamide – Cu(l)I [Compound 4b]	< 1 µM		
N.N.[Cl][Pt][Cl] [Cisplatin]	17.5 µM	19 µM	48.6 µM
